The text below walks through data of ChEMBL document CHEMBL3856184, “Tyrosol and hydroxytyrosol derivatives as antitrypanosomal and antileishmanial agents” (Eur J Med Chem, 2016).

By inhibition is commonly meant the change of the read-out against control, counted positive when it falls. High values mean a strong effect, low ones a weak effect. In general, IC50 refers to the point on the concentration scale where inhibition reaches its midpoint.

SMILES strings stand for the structures.

Data set [1] relates to Leishmania donovani. Briefly: Antileishmanial activity against Leishmania donovani MHOM/ET/67/HU3 axenic amastigotes at 20 uM after 72 hrs by resazurin-based assay relative to control. It counts as functional. As to conditions: MHOM/ET/67/HU3, 72 h. The method in brief:
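Axenic amastigotes grown in Schneider medium with 20% hiFBS, pH 5.4, 37 °C, 5% CO₂. 10⁶ parasites/ml exposed to a single 20 μM concentration for 72 h at 37 °C. Viability read by resazurin assay, reported as percent inhibition.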

The subject of the next data set is Leishmania infantum. The data set is described as follows: Leishmanicidal activity against Leishmania infantum MHOM/TN/94/LV50 promastigotes after 24 hrs by MTT assay. It counts as functional. The note with it: MHOM/TN/94/LV50, 24 h. For orientation: Tetrazolium dyes change colour on reduction, which living cells bring about.
Data set [2] in a line: Cytotoxicity against human MRC5 cells assessed as inhibition of cell proliferation measured after 72 hrs by MTT assay. It counts as toxicity, cell-based. Summed up: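 SV-40 transformed fetal lung fibroblasts kept in DMEM with 10% hiFBS and penicillin/streptomycin at 37 °C, 5% CO₂. Cells trypsinized, seeded at 4 x 10⁴ cell/ml and exposed to increasing concentrations for 72 h at 37 °C. Viability read by colorimetric MTT. EC₅₀ taken as the concentration reducing growth by 50% versus untreated cells.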

For the next data set, the system named is Leishmania major. The data set is described as follows: Leishmanicidal activity against Leishmania major MHOM/TN/95/GLC94 promastigotes after 24 hrs by MTT assay. It is filed as functional. As to conditions: MHOM/TN/95/GLC94, 24 h.
The nature of data set [3]: Selectivity index, ratio of IC50 for human MRC5 cells to IC50 for bloodstream form of Trypanosoma brucei brucei S16. The note with it: read-out: Ratio IC50. It counts as toxicity, cell-based.
Data set [4] relates to Trypanosoma brucei brucei. The data set is described as follows: Potency index, ratio of IC50 for tyrosol to IC50 for test compound against bloodstream form of Trypanosoma brucei brucei S16. It counts as functional.
The subject of data set [5] is Trypanosoma brucei brucei. Briefly: Antitrypanosomal activity against bloodstream form of Trypanosoma brucei brucei S16 assessed as inhibition of proliferation measured after 72 hrs by alamarBlue assay. It is filed as functional. The note with it: S16, 72 h. Summed up:
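Bloodstream forms cultured in HMI-9 with 10% hiFBS at 37 °C, 5% CO₂. Seeded at 1 × 10⁴ per mL with increasing compound concentrations for 72 h under the same conditions. Proliferation read by alamarBlue fluorescence, excitation 550 nm and emission 590 nm.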

Data set [6] concerns Leishmania donovani. Briefly: Antileishmanial activity against Leishmania donovani MON-2 MHOM/IN/1996/THAK35 amastigotes infected in mouse J774A.1 cells after 72 hrs by alamarBlue assay. It is filed as functional, cell-based. The note with it: MON-2 MHOM/IN/1996/THAK35, J774.A1, 72 h.

In the case of `CCCCCCCCCC(=O)OCCc1ccc(O)cc1`, the inhibition at 20 µM with Leishmania donovani [1] amounted to 34%. The IC50 came to 132 µM with Leishmania infantum, 65 µM in the data set with Leishmania major and 81.4 µM in data set [5]. Besides, in data set [2], the IC50 at 72 h was 172 µM. Moreover, the selectivity ratio in data set [3] was 2.1. For the same compound, the “Ratio IC50” value in data set [4] amounted to 0.16.

Consider `OCCc1ccc(O)c(O)c1` [HYDROXYTYROSOL], for which the inhibition at 20 µM in the data set on Leishmania donovani [1] came to 0%. Besides, in data set [2], the IC50 at 72 h was > 50 µM. Also, the IC50 in the data set on Leishmania donovani [6] was found to be 393 µM; in data set [5], 47.5 µM. In data set [3], the selectivity ratio is > 1.
